The source of these data is ChEMBL document CHEMBL1142354, “Synthesis and biological evaluation of (hetero)arylmethyloxy- and arylmethylamine-phenyl derivatives as potent P-glycoprotein modulating agents” (J Med Chem, 2008).

The term EC50 denotes the concentration needed to bring the measured effect to its halfway point. Read a low EC50 as greater potency.

Series [1] deals with T1, ATP-dependent translocase ABCB1 (Homo sapiens, UniProt P08183). In words: Activation of human P-glycoprotein ATPase in Caco-2 cells assessed as ATP depletion at 100 uM. It counts as cell-based. As to conditions: caco-2, 100 µM; call rule not given here.
For series [2], the target named is T1, ATP-dependent translocase ABCB1. In words: Inhibition of human P-glycoprotein mediated [3H]vinblastine transport in human Caco-2 cells. It counts as cell-based.
For series [3], the system named is Caco-2. Briefly: Ratio of permeability from basolateral to apical side over apical to basolateral side in human Caco-2 cells. (Caco-2 cells form a polarised layer with tight junctions and transporters.)
Series [4] deals with T2, Broad substrate specificity ATP-binding cassette transporter ABCG2 (Homo sapiens, UniProt Q9UNQ0).
T2 sequence (Q9UNQ0 whole entry): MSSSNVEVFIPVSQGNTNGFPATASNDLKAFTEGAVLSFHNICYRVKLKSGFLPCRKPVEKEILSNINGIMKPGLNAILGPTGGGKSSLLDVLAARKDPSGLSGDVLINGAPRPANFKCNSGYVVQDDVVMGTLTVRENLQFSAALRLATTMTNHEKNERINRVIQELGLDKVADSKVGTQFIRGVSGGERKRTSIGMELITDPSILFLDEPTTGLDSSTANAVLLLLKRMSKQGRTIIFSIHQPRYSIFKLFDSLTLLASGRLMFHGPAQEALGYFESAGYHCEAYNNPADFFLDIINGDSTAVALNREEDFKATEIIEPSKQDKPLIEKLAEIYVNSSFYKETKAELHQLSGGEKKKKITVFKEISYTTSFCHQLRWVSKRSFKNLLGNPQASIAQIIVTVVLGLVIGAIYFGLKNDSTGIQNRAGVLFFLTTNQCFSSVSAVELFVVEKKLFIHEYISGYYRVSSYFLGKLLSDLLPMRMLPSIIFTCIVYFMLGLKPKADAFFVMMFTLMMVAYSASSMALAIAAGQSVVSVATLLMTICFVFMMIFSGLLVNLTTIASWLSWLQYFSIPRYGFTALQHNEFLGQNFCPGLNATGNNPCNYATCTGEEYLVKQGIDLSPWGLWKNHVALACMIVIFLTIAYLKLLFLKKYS
In words: Inhibition of human BCRP pump mediated [3H]mitoxantrone transport in human Caco-2 cells. It counts as cell-based. A digest of the protocol:
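Caco-2 cells were grown 21 days on multiscreen filters at 10 000 cells/well, and monolayers were used at TEER >800 Ω×cm². 20 nM [³H]-mitoxantrone was added basolaterally with or without compound (0.20–400 µM) for 120 min at 37 °C, and apical appearance was scintillation-counted. Percent inhibition at each concentration gave EC50; three independent determinations, triplicate samples.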

The test system of series [5] is MCF7. Briefly: Cytotoxicity against human MCF7 cells assessed as LDH release upto 50 uM after 48 hrs. It counts as cell-based. As to conditions: mcf7, 48 h.
The nature of series [6]: Cytotoxicity against human Adr cells assessed as LDH release upto 50 uM after 48 hrs. It counts as cell-based. In outline: (§1)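 MCF-7/Adr cells, which overexpress P-gp, were exposed in complete medium with or without test compound. LDH released into the medium was read with CytoTox-One substrate mix: 10 min at room temperature in the dark, then stop solution, fluorescence ex 560/em 590 nm. Cytotoxicity % is (treated LDH − medium background)/(total LDH of lysed untreated cells − background) × 100.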

Series [7] concerns MCF7. In words: Cytotoxicity against adriamycin-resistant human MCF7 cells assessed as LDH release at 1 uM after 48 hrs. It counts as cell-based. Particulars: mcf7, 48 h. A digest of the protocol: as §1
On the technique in general: Release of lactate dehydrogenase indicates damage to the cell membrane.

Each structure is given as a SMILES string. A value given as a limit tells only on which side of the number the result lay.

T1 sequence (P08183 whole entry): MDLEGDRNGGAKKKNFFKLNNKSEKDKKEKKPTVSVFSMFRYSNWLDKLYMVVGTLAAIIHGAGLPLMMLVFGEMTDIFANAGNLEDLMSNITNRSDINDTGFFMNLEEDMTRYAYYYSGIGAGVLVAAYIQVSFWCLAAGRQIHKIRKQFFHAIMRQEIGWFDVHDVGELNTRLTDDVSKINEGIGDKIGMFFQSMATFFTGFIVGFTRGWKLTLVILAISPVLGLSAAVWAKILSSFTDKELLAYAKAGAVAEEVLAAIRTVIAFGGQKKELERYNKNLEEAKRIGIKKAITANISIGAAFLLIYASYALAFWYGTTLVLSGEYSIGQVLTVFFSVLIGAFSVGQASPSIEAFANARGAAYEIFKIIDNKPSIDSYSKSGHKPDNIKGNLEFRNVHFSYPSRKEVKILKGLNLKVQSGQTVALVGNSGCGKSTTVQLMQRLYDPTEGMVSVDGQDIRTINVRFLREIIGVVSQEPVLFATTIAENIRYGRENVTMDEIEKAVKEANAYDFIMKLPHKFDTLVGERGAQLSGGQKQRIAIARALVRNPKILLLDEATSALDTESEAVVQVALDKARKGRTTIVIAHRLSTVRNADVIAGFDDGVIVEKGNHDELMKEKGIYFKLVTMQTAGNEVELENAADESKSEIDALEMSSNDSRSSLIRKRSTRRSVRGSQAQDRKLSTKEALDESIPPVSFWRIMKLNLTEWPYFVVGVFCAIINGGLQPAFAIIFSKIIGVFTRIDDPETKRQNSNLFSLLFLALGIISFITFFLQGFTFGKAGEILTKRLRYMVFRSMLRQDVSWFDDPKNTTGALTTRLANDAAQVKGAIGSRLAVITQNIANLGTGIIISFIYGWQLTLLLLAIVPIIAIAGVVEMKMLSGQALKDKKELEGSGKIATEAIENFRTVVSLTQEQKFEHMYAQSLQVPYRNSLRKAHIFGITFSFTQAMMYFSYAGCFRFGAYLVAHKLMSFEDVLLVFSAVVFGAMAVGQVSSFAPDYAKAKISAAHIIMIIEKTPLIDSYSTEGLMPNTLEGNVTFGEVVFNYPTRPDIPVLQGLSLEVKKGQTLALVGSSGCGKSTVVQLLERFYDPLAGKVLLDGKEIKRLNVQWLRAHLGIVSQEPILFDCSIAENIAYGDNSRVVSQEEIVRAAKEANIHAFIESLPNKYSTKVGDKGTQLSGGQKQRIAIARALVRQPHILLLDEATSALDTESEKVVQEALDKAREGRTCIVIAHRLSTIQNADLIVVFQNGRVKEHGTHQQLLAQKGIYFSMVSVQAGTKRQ

As to `COc1cccc(CCc2ccccc2OCc2ccccc2)c1`, the Activity entry in series [1] was “Not Active”.

In series [2], `c1ccc(CCc2ccccc2OCc2ccccc2)cc1` came in with an EC50 above 1000 µM. In addition, in series [1], the result was Active.

As to `c1ccc(CCc2ccccc2OCc2ccccn2)cc1`, in series [1], the Activity result is on record as “Not Active”.

`COc1cccc(CCc2ccccc2OCc2cccnc2)c1` returned an EC50 in series [2] above 1000 µM. Further, in series [1], the result was Active.

`c1ccc(CCc2ccccc2OCc2cccnc2)cc1`: the outcome in series [1] was Active.

With `COc1cccc(CCc2ccccc2OCc2cccc(OC)c2)c1`, the Activity result in series [1] was “Not Active”. In addition, in series [3], the Ratio is reported as 13.

In the case of `COc1cccc(CCc2ccccc2OCc2cccc(OC)c2OC)c1`, the Activity result in series [1] is listed as “Active”; in series [5], “Not Active”; in series [6] it was “Not Active”. The concentration for a half-maximal effect (EC50) in series [4] worked out at 120 µM.

Regarding `COc1cccc(COc2ccccc2CCc2ccccc2)c1OC`, the EC50 worked out at 0.8 µM in series [2] and 75 µM in series [4]. The Activity entry in series [1], in series [5] and in series [6] was “Not Active” throughout. Also, in series [3], the Ratio worked out at 0.95.

In the case of `COc1cccc(CCc2ccccc2NCc2cc(OC)cc(OC)c2)c1`, in series [2], the response was half-maximal at 0.9 µM (EC50). The Activity result in series [1], in series [5] and in series [6] was “Not Active” in each case. Also, in series [3], the Ratio is recorded as 6.9.

On to `COc1cccc(CCc2ccccc2OCc2ccccc2OC)c1`, for which the EC50 in series [2] came out at 12 µM. The Activity result in series [1] is “Not Active”. In series [3], the Ratio is 8.7.

Molecule `COc1cccc(CCc2ccccc2OCc2cc(OC)cc(OC)c2)c1` registered an EC50 in series [2] of 2.5 µM. Moreover, the Activity result in series [1] is given as “Not Active”. Besides, in series [3], the Ratio turned out to be 6.7.

In series [2], `COc1cc(COc2ccccc2CCc2ccccc2)cc(OC)c1` registered an EC50 of 1.6 µM. For the same molecule, the Activity result in series [1] was “Not Active”. In series [3], the Ratio came out at 5.7.

For `COc1ccc(COc2ccccc2CCc2ccccc2)cc1OC`, the EC50 in series [2] worked out at 0.75 µM; in series [4] it was 58 µM. For the same molecule, the Activity entry in series [1] is “Not Active”; in series [6], 10%. Also, the Ratio in series [3] worked out at 2.1.

On to `c1ccc(CCc2ccccc2OCc2ccncc2)cc1`, for which, in series [2], the EC50 is 18 µM. For the same molecule, the result in series [1] was Active. For the same molecule, the Ratio in series [3] came to 1.3.

For the molecule `COc1ccccc1COc1ccccc1CCc1ccccc1`, it took 20 µM to reach a half-maximal effect in series [2] (EC50). The Activity result in series [1] is on record as “Not Active”. The Ratio in series [3] is 1.4.

In the case of `COc1cccc(CCc2ccccc2NCc2ccc(OC)c(OC)c2)c1`, the EC50 came to 0.18 µM in series [2] and 0.5 µM in series [4]. In addition, the Activity result in series [1], in series [5] and in series [6] was “Not Active” each time. Moreover, the Ratio in series [3] is reported as 5.6.

Regarding `COc1cccc(CCc2ccccc2NCc2cccc(OC)c2OC)c1`, the EC50 in series [2] came to 0.085 µM; in series [4], 1.5 µM. In addition, the Activity result in series [1], in series [5] and in series [6] was “Not Active” throughout. In addition, the Ratio in series [3] came to 5.5.

Turning to `COc1cccc(CCc2ccccc2OCc2ccc(OC)c(OC)c2)c1`, the EC50 in series [2] worked out at 0.65 µM; in series [4], 150 µM. The Activity entry in series [1], in series [5] and in series [6] was “Not Active” in each case. Besides, the Ratio in series [3] was determined as 5.1.

Consider `COc1cccc(CCc2ccccc2OCc2ccncc2)c1`, for which a half-maximal effect in series [2] (EC50) was put at 0.85 µM. Also, the Activity result in series [1] was “Active”; in series [7], 50%. The Ratio in series [3] was 2.1.

`COc1cccc(CCc2ccccc2OCc2ccccn2)c1`: the Activity result in series [1] is recorded as “Not Active”.

Take `COc1cc2c(cc1OC)CN(CCc1ccc(NC(=O)c3cccc4c(=O)c5cccc(OC)c5[nH]c34)cc1)CC2`: the Activity entry in series [1] is given as “Not Active”.

`COc1ccc(COc2ccccc2CCc2ccccc2)cc1` had a half-maximal effective concentration (EC50) in series [2] of 3.1 µM. Besides, the Activity result in series [1] was “Not Active”. Moreover, the Ratio in series [3] is on record as 5.1.

On to `COc1cccc(CCc2ccccc2NCc2cccc(OC)c2)c1`, for which the figures for the EC50 in series [2] and in series [4] were 0.48 µM and 7 µM, respectively. The Activity result in series [1] is “Not Active”; in series [6], 10%. Also, the Ratio in series [3] worked out at 2.9.

Take `COc1ccc(COc2ccccc2CCc2cccc(OC)c2)cc1`: the concentration for a half-maximal effect (EC50) in series [2] came to 5.2 µM. Moreover, the Activity result in series [1] was “Not Active”. The Ratio in series [3] is recorded as 7.6.
